Laboratory results as given in ChEMBL document CHEMBL1139422, “Design, synthesis and biological evaluation of novel compounds with conjugated structure as anti-tumor agents” (Bioorg Med Chem, 2008).
The source made the active and inactive calls. No cut-off for these calls is given here.

Key:
Plasma [1] = experiment: Stability in rat plasma at 25 ug/ml; assay type: ADME, cell-free
Summary of the method: (§1)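 Compounds were dissolved in blank rat plasma (1 mg/mL stock) and serially diluted with plasma. Samples were incubated at 37 °C and sampled at several times. Proteins were precipitated with two volumes of acetonitrile and spun at 16,000 rpm for 5 min, and the supernatant was analysed by HPLC.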

Plasma [2] = experiment: Stability in rat plasma at 100 ug/ml; assay type: ADME, cell-free; summary of the method: as §1
Histone deacetylase 1 = Histone deacetylase 1 (Homo sapiens, UniProt Q13547); experiment: Inhibition of human recombinant HDAC1 using Fluor de Lys as substrate by fluorimetric assay
Histone deacetylase 1, sequence (Q13547 whole entry): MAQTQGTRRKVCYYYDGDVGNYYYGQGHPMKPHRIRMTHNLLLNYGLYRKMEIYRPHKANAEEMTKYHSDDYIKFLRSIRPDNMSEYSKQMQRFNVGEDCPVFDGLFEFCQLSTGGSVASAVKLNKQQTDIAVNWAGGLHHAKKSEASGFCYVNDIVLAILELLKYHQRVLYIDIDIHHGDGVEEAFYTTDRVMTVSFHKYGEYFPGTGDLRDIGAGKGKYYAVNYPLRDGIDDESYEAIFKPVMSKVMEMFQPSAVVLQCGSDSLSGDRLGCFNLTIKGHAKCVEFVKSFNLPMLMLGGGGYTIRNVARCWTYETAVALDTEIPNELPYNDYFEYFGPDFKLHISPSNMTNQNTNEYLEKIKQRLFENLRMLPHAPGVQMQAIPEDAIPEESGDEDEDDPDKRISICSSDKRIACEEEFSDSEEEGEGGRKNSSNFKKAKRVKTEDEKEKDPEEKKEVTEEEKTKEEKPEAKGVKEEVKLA
Summary of the method: (§2)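 Purified recombinant HDAC1 or HDAC4 was incubated with acetylated-lysine Fluor de Lys substrate, with or without inhibitor. Developer was then added to give the fluorophore, and fluorescence was read. IC50 values are means of at least three experiments. SI is IC50(HDAC1)/IC50(HDAC4).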

PC-3 = experiment: Antiproliferative activity against human PC3 cells after 48 hrs by MTT assay; assay type: functional, cell-based; details: PC-3, 48 h
Summary of the method: (§3)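 Cells seeded at 4000/well; compounds (10 mg/mL DMSO stock, diluted in medium) added 24 h after seeding, in duplicate. Incubation 48 h at 37 °C, 5% CO2. MTT (20 µL of 5 mg/mL in PBS) then added for 4 h at 37 °C, and the signal read at 570 nm.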

Homo sapiens = species on record: Homo sapiens; experiment: Selectivity index, ratio of IC50 for human recombinant HDAC1 to IC50 for human recombinant HDAC4; summary of the method: as §2
Histone deacetylase 4 = Histone deacetylase 4 (Homo sapiens, UniProt P56524); experiment: Inhibition of human recombinant HDAC4 using Fluor de Lys as substrate by fluorimetric assay; summary of the method: as §2
Histone deacetylase 4, sequence (P56524 whole entry): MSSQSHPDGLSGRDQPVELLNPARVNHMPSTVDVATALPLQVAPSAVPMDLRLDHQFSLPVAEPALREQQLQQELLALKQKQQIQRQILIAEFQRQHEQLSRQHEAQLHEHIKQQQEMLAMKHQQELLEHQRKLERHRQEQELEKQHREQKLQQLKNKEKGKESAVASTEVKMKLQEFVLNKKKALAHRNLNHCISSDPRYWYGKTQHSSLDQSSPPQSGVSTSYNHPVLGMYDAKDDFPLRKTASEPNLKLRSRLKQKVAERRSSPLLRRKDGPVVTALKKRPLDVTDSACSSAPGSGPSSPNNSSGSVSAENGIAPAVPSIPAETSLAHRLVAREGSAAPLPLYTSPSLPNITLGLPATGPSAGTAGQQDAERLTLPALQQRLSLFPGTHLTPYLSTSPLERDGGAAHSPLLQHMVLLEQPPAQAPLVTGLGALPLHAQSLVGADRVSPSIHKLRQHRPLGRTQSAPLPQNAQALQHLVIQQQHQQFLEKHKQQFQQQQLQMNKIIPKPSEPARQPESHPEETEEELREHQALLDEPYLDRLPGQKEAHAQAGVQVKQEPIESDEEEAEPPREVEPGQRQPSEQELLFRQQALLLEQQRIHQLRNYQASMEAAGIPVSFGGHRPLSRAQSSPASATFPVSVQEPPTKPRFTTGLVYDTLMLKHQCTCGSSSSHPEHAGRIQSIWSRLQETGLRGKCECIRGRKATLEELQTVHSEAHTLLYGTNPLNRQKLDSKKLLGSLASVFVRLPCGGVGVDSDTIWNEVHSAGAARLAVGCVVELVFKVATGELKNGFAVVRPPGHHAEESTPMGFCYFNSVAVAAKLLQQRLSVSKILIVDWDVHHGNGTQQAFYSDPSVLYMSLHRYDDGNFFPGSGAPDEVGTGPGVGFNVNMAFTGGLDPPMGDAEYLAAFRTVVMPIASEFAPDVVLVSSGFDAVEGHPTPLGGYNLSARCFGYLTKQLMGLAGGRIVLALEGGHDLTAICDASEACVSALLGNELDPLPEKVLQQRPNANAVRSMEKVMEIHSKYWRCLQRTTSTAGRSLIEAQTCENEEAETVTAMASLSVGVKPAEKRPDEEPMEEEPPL

U-937 [3] = experiment: Induction of p21waf1/CIP1 expression in human U937 cells after 24 hrs by Western blot analysis; assay type: functional, cell-based
Summary of the method: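 U937 cells were treated for 24 h. Total protein extracts (50 µg) were run on a 15% polyacrylamide gel and blotted for p21 (1:500), with tubulin as the loading control.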

A549 = experiment: Antiproliferative activity against human A549 cells after 48 hrs by MTT assay; assay type: functional, cell-based; details: A549, 48 h; summary of the method: as §3
[4] = biological target: T1, Protein deacetylase HDAC6 (Homo sapiens) (UniProt Q9UBN7); experiment: Inhibition of HDAC6 in human U937 cells assessed as induction of alpha-tubulin acetylation after 24 hrs by Western blot analysis; assay type: cell-based; details: U-937
T1 sequence (whole entry): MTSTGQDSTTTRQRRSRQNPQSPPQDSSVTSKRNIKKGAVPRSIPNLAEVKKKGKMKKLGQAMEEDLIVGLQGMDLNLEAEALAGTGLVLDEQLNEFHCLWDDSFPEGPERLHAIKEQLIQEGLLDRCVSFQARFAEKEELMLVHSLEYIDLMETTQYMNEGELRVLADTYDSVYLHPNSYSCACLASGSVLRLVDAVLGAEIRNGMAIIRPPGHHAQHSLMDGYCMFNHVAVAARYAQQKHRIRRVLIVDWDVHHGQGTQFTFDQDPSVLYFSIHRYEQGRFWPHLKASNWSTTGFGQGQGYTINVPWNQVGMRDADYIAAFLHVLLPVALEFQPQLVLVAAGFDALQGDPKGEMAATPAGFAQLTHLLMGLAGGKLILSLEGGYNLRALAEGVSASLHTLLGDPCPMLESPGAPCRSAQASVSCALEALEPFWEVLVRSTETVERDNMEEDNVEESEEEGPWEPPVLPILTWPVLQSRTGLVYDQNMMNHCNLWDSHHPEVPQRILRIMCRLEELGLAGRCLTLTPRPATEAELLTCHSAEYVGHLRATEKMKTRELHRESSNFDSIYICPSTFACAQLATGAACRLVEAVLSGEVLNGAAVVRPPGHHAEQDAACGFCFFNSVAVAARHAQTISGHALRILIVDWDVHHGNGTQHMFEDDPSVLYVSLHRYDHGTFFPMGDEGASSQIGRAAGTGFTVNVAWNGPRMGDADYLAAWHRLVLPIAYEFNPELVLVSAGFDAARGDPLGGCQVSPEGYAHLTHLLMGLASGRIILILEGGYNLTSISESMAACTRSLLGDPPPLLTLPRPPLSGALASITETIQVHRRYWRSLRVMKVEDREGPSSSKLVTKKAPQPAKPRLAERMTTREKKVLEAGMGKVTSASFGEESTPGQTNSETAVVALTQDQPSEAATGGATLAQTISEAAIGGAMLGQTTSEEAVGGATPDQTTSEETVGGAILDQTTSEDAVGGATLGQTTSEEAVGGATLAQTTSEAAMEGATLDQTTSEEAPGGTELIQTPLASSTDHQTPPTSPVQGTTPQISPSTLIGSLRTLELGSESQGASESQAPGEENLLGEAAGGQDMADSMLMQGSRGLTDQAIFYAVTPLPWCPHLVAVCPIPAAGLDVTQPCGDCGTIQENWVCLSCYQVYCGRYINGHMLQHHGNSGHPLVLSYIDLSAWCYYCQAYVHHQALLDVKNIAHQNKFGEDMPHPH
Summary of the method: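 U937 cells were treated for 24 h. Total protein extract (50 µg) was run on a 10% polyacrylamide gel and blotted for acetylated α-tubulin (1:500), with total ERK as the loading control.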

HepG2 = experiment: Antiproliferative activity against human HepG2 cells after 48 hrs by MTT assay; assay type: functional, cell-based; details: HepG2, 48 h; summary of the method: as §3
HCT-116 = experiment: Antiproliferative activity against human HCT116 cells after 48 hrs by MTT assay; assay type: functional, cell-based; details: HCT-116, 48 h; summary of the method: as §3
U-937 [5] = experiment: Cell cycle arrest in human U937 cells assessed as accumulation at S phase at 5 uM after 24 hrs by flow cytometry; assay type: functional, cell-based
Summary of the method: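 U937 cells were grown in RPMI with 10% FCS, penicillin/streptomycin, amphotericin-B, 10 mM Hepes and 2 mM glutamine, and held at 200,000 cells/mL. Cells were treated 24 h with compounds in DMSO. 2.5×10^5 cells were resuspended in hypotonic buffer (0.1% Triton X-100, 0.1% sodium citrate, 50 µg/mL PI, RNase A) for 30 min in the dark, then analysed by flow cytometry. Values are means of independent duplicates.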

[6] = Inhibition of HDAC
U-937 [7] = experiment: Increase in granulocytic differentiation in human U937 cells assessed as CD11c expression at 0.5 uM after 28 hrs by FACS analysis; assay type: functional, cell-based
Summary of the method: (§4)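 U937 cells were grown in RPMI with 10% FCS, 10 mM Hepes and 2 mM glutamine at 200,000 cells/mL. Compounds in DMSO were given for 30 h (5 µM) or 28 h (0.5 µM). Cells were stained for surface antigen for 30 min at 4 °C in the dark, washed, and resuspended in PBS with propidium iodide. PI-positive cells were excluded from the FACS analysis. Values are means of independent quadruplicates.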

Histone deacetylase = experiment: Inhibition of human recombinant HDAC by fluorimetric assay; assay type: protein assay
U-937 [8] = experiment: Induction of apoptosis in human U937 cells assessed as caspase 3 activation at 0.5 uM after 28 hrs by FACS analysis; assay type: functional, cell-based
Summary of the method: (§5)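 U937 cells were grown in supplemented RPMI at 200,000 cells/mL. Compounds in DMSO were given at 5 µM for 24 h or 30 h, or at 0.5 µM for 28 h. Apoptosis was analysed by FACS. Values are means of independent duplicates.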

Zea mays = experiment: Selectivity for maize histone deacetylase 1A over maize histone deacetylase 1B
U-937 [9] = experiment: Induction of monocytic differentiation in human U937 cells assessed as CD14 expression at 5 uM after 30 hrs by FACS analysis; assay type: functional, cell-based; summary of the method: as §4
U-937 [10] = experiment: Induction of apoptosis in human U937 cells assessed as caspase 3 activation at 5 uM after 30 hrs by FACS analysis; assay type: functional, cell-based; summary of the method: as §5
U-937 [11] = experiment: Increase in granulocytic differentiation in human U937 cells assessed as CD11c expression at 5 uM after 30 hrs by FACS analysis; assay type: functional, cell-based; summary of the method: as §4

Row | Stability (Plasma [1]) | Stability (Plasma [2]) | IC50 (Histone deacetylase 1) [µM] | IC50 (PC-3) [µM] | Ratio IC50 (Homo sapiens) | IC50 (Histone deacetylase 4) [µM] | IC50 (A549) [µM] | Activity [4] | IC50 (HepG2) [µM] | IC50 (HCT-116) [nM] | IC50 [6] [nM] | IC50 (Histone deacetylase) [µM] | Selectivity ratio (Zea mays) | SMILES | Activity (U-937 [3]) | Activity (U-937 [5]) | Activity (U-937 [7]) | Activity (U-937 [8]) | Activity (U-937 [9]) | Activity (U-937 [10]) | Activity (U-937 [11])
1 | – | – | 13.4 | 1.2 | 1.3 | 10.2 | 50.3 | – | 30.9 | – | – | 1.89 | – | COc1cc(/C=C/c2ccc(C(=O)NO)o2)ccc1OCc1ccccc1 | – | – | Active | Active | – | – | –
2 | Stable | Stable | 49.1 | 40.4 | 1.04 | 47.2 | 32.5 | – | 12.8 | 2490 | – | – | – | O=C(NO)c1ccc(/C=C/c2ccccc2)o1 | – | – | – | – | inactive | Active | Active

Continued, molecule first:

Row | SMILES | Stability (Plasma [1]) | Stability (Plasma [2]) | IC50 (Histone deacetylase 1) [µM] | IC50 (PC-3) [µM] | Ratio IC50 (Homo sapiens) | IC50 (Histone deacetylase 4) [µM] | IC50 (A549) [µM] | Activity [4] | IC50 (HepG2) [µM] | IC50 (HCT-116) [nM] | IC50 [6] [nM] | IC50 (Histone deacetylase) [µM] | Selectivity ratio (Zea mays) | Activity (U-937 [3]) | Activity (U-937 [5]) | Activity (U-937 [7]) | Activity (U-937 [8]) | Activity (U-937 [9]) | Activity (U-937 [10]) | Activity (U-937 [11])
3 | O=C(/C=C/c1ccc(/C=C/C(=O)c2ccccc2)o1)NO | Stable | Stable | 11.5 | 13.3 | 0.5 | 22.8 | 20.2 | Active | 12.1 | 2890 | – | – | – | Active | Active | – | – | – | – | –
4 | O=C(/C=C/C=C/C=C/c1ccccc1)NO | – | – | – | – | – | – | – | – | – | – | 1800 | – | – | – | – | – | – | – | – | –
5 | Cn1cc(/C=C/C(=O)c2cccc(F)c2)cc1/C=C/C(=O)NO | – | – | – | – | – | – | – | – | – | – | – | – | 176 | – | – | – | – | – | – | –
